Data taken from ChEMBL document CHEMBL5712901, “DOT1L inhibition blocks multiple myeloma cell proliferation by suppressing IRF4-MYC signaling” (2019).
Activity calls are given as the source filed them. No cut-off for these calls is given here.

Assays:
MM1.S [1] = assay: Upregulation of PRRT2 gene in human MM1.S cells at 1 uM for 6 days by; type: functional, cell-based; conditions: time 6.0 day
MM1.S [2] = assay: Upregulation of HLA-DMB gene in human MM1.S cells at 1 uM for 6 days by; type: functional, cell-based; conditions: time 6.0 day
Method in brief: (§1)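 Human myeloma lines RPMI-8226 and MM.1S exposed to 1 μM DOT1L inhibitor, or DMSO, for 6 days. Whole-genome expression profiled on gene expression microarray.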

RPMI-8226 [3] = assay: Upregulation of SMIM14 gene in human RPMI-8226 cells at 1 uM for 6 days by; type: functional, cell-based; conditions: time 6.0 day
MM1.S [4] = assay: Upregulation of MYOF gene in human MM1.S cells at 1 uM for 6 days by; type: functional, cell-based; conditions: time 6.0 day
RPMI-8226 [5] = assay: Upregulation of HOXB6 gene in human RPMI-8226 cells at 1 uM for 6 days by; type: functional, cell-based; conditions: time 6.0 day
RPMI-8226 [6] = assay: Upregulation of MME gene in human RPMI-8226 cells at 1 uM for 6 days by; type: functional, cell-based; conditions: time 6.0 day
MM1.S [7] = assay: Upregulation of EMID1 gene in human MM1.S cells at 1 uM for 6 days by; type: functional, cell-based; conditions: time 6.0 day; method in brief: as §1
RPMI-8226 [8] = assay: Upregulation of CCDC74B gene in human RPMI-8226 cells at 1 uM for 6 days by; type: functional, cell-based; conditions: time 6.0 day
RPMI-8226 [9] = assay: Upregulation of PRRT2 gene in human RPMI-8226 cells at 1 uM for 6 days by; type: functional, cell-based; conditions: time 6.0 day
MM1.S [10] = assay: Upregulation of ENC1 gene in human MM1.S cells at 1 uM for 6 days by; type: functional, cell-based; conditions: time 6.0 day; method in brief: as §1
RPMI-8226 [11] = assay: Upregulation of CACNB3 gene in human RPMI-8226 cells at 1 uM for 6 days by; type: functional, cell-based; conditions: time 6.0 day
MM1.S [12] = assay: Upregulation of ZG16B gene in human MM1.S cells at 1 uM for 6 days by; type: functional, cell-based; conditions: time 6.0 day
MM1.S [13] = assay: Upregulation of CCR5 gene in human MM1.S cells at 1 uM for 6 days by; type: functional, cell-based; conditions: time 6.0 day
MM1.S [14] = assay: Upregulation of S100A10 gene in human MM1.S cells at 1 uM for 6 days by; type: functional, cell-based; conditions: time 6.0 day
MM1.S [15] = assay: Upregulation of NOG gene in human MM1.S cells at 1 uM for 6 days by; type: functional, cell-based; conditions: time 6.0 day
RPMI-8226 [16] = assay: Upregulation of GNAI1 gene in human RPMI-8226 cells at 1 uM for 6 days by; type: functional, cell-based; conditions: time 6.0 day; method in brief: as §1
RPMI-8226 [17] = assay: Upregulation of NEURL1B gene in human RPMI-8226 cells at 1 uM for 6 days by; type: functional, cell-based; conditions: time 6.0 day
RPMI-8226 [18] = assay: Upregulation of ISG15 gene in human RPMI-8226 cells at 1 uM for 6 days by; type: functional, cell-based; conditions: time 6.0 day
RPMI-8226 [19] = assay: Upregulation of ANXA2R gene in human RPMI-8226 cells at 1 uM for 6 days by; type: functional, cell-based; conditions: time 6.0 day
RPMI-8226 [20] = assay: Upregulation of NOG gene in human RPMI-8226 cells at 1 uM for 6 days by; type: functional, cell-based; conditions: time 6.0 day
RPMI-8226 [21] = assay: Upregulation of NREP gene in human RPMI-8226 cells at 1 uM for 6 days by; type: functional, cell-based; conditions: time 6.0 day
MM1.S [22] = assay: Upregulation of IFITM1 gene in human MM1.S cells at 1 uM for 6 days by; type: functional, cell-based; conditions: time 6.0 day
RPMI-8226 [23] = assay: Upregulation of IL13RA1 gene in human RPMI-8226 cells at 1 uM for 6 days by; type: functional, cell-based; conditions: time 6.0 day
MM1.S [24] = assay: Upregulation of FNBP1L gene in human MM1.S cells at 1 uM for 6 days by; type: functional, cell-based; conditions: time 6.0 day; method in brief: as §1
RPMI-8226 [25] = assay: Upregulation of HLA-DQB1 gene in human RPMI-8226 cells at 1 uM for 6 days by; type: functional, cell-based; conditions: time 6.0 day
RPMI-8226 [26] = assay: Upregulation of TP53TG3 gene in human RPMI-8226 cells at 1 uM for 6 days by; type: functional, cell-based; conditions: time 6.0 day
MM1.S [27] = assay: Upregulation of SAP30L gene in human MM1.S cells at 1 uM for 6 days by; type: functional, cell-based; conditions: time 6.0 day
KMS-11 = assay: Upregulation of DOT1L in human KMS-11 cells by qRT-PCR analysis; type: functional, cell-based
Method in brief: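 Basal DOT1L transcript in untreated myeloma cell lines measured by qRT-PCR, normalized to ACTB; mean of 3 replicates with SEM.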

MM1.S [28] = assay: Upregulation of MYO1F gene in human MM1.S cells at 1 uM for 6 days by; type: functional, cell-based; conditions: time 6.0 day
RPMI-8226 [29] = assay: Upregulation of MYO1F gene in human RPMI-8226 cells at 1 uM for 6 days by; type: functional, cell-based; conditions: time 6.0 day
MM1.S [30] = assay: Upregulation of ID2 gene in human MM1.S cells at 1 uM for 6 days by; type: functional, cell-based; conditions: time 6.0 day
MM1.S [31] = assay: Upregulation of FCGR2B gene in human MM1.S cells at 1 uM for 6 days by; type: functional, cell-based; conditions: time 6.0 day; method in brief: as §1
MM1.S [32] = assay: Upregulation of GTF2IRD2 gene in human MM1.S cells at 1 uM for 6 days by; type: functional, cell-based; conditions: time 6.0 day; method in brief: as §1
RPMI-8226 [33] = assay: Downregulation of H3K79me2 level in human RPMI-8226 cells at 1 uM for 3 days by ChIP-qPCR analysis; type: functional, cell-based; conditions: time 3.0 day
Method in brief: (§2)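 ChIP-qPCR for H3K79me2 at IRF4-MYC signaling genes after 1 μM inhibitor or DMSO for 3 days. Signal normalized to input DNA. An intergenic region 28 kb upstream of KLF2 served as negative control. Mean of 3 replications ± SEM.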

RPMI-8226 [34] = assay: Upregulation of CFH gene in human RPMI-8226 cells at 1 uM for 6 days by; type: functional, cell-based; conditions: time 6.0 day
RPMI-8226 [35] = assay: Upregulation of MMP9 gene in human RPMI-8226 cells at 1 uM for 6 days by; type: functional, cell-based; conditions: time 6.0 day
MM1.S [36] = assay: Upregulation of LRRC56 gene in human MM1.S cells at 1 uM for 6 days by; type: functional, cell-based; conditions: time 6.0 day
MM1.S [37] = assay: Upregulation of CCDC96 gene in human MM1.S cells at 1 uM for 6 days by; type: functional, cell-based; conditions: time 6.0 day
RPMI-8226 [38] = assay: Upregulation of TP53I3 gene in human RPMI-8226 cells at 1 uM for 6 days by; type: functional, cell-based; conditions: time 6.0 day
RPMI-8226 [39] = assay: Upregulation of LY86 gene in human RPMI-8226 cells at 1 uM for 6 days by; type: functional, cell-based; conditions: time 6.0 day
MM1.S [40] = assay: Upregulation of CCL2 gene in human MM1.S cells at 1 uM for 6 days by; type: functional, cell-based; conditions: time 6.0 day
RPMI-8226 [41] = assay: Induction of apoptosis in human RPMI-8226 cells assessed as early apoptotic cells at 1 uM for 6 days by annexin-V based propidium iodide staining based flow cytometric analysis (reference value: 6.19%); type: functional; conditions: time 6 day
RPMI-8226 [42] = assay: Antitumor activity against compound pretreated cells human RPMI-8226 cells at 1 uM for 3 days xenografted in SCID mouse assessed as reduction of tumor volume measured upto 36 days; type: functional, cell-based; conditions: time 39.0 day
Method in brief: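 Ex vivo pretreatment: RPMI-8226 cells exposed to 1 μM DOT1L inhibitor or DMSO for 3 days. Then 1 × 10^7 cells in 200 μl RPMI-1640 injected subcutaneously into the thighs of 6-week-old C.B-17 SCID mice, with drug-treated cells in the left thigh and DMSO cells in the right. Tumor measured every 3 days by calipers; volume = length × width²/2; n = 5, mean ± SEM.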

RPMI-8226 [43] = assay: Effect on human RPMI-8226 cells assessed as change in IRF4 mRNA level at 1 uM for 3 days by ChIP-qPCR analysis; type: functional, cell-based; conditions: time 3.0 day; method in brief: as §2
MM1.S [44] = assay: Induction of apoptosis in human MM1.S cells assessed as necrotic cells at 1 uM for 6 days by annexin-V based propidium iodide staining based flow cytometric analysis (reference value: 1.8%); type: functional; conditions: time 6 day

CC(C)N(CCCNC(=O)Nc1ccc(C(C)(C)C)cc1)C[C@H]1O[C@@H](n2cc(Br)c3c(N)ncnc32)[C@H](O)[C@@H]1O
Activity (MM1.S [1]): Active | Activity (MM1.S [2]): Active | Activity (RPMI-8226 [3]): Active | Activity (MM1.S [4]): Active | Activity (RPMI-8226 [5]): Active | Activity (RPMI-8226 [6]): Active | Activity (MM1.S [7]): Active | Activity (RPMI-8226 [8]): Active | Activity (RPMI-8226 [9]): Active | Activity (MM1.S [10]): Active | Activity (RPMI-8226 [11]): Active | Activity (MM1.S [12]): Active | Activity (MM1.S [13]): Active | Activity (MM1.S [14]): Active | Activity (MM1.S [15]): Active | Activity (RPMI-8226 [16]): Active | Activity (RPMI-8226 [17]): Active | Activity (RPMI-8226 [18]): Active | Activity (RPMI-8226 [19]): Active | Activity (RPMI-8226 [20]): Active | Activity (RPMI-8226 [21]): Active | Activity (MM1.S [22]): Active | Activity (RPMI-8226 [23]): Active | Activity (MM1.S [24]): Active | Activity (RPMI-8226 [25]): Active | Activity (RPMI-8226 [26]): Active | Activity (MM1.S [27]): Active | Activity (KMS-11): Active | Activity (MM1.S [28]): Active | Activity (RPMI-8226 [29]): Active | Activity (MM1.S [30]): Active | Activity (MM1.S [31]): Active | Activity (MM1.S [32]): Active | Activity (RPMI-8226 [33]): Active | Activity (RPMI-8226 [34]): Active | Activity (RPMI-8226 [35]): Active | Activity (MM1.S [36]): Active | Activity (MM1.S [37]): Active | Activity (RPMI-8226 [38]): Active | Activity (RPMI-8226 [39]): Active | Activity (MM1.S [40]): Active

CC(C)N(C[C@H]1O[C@@H](n2cnc3c(N)ncnc32)[C@H](O)[C@@H]1O)[C@H]1C[C@@H](CCc2nc3cc(C(C)(C)C)ccc3[nH]2)C1 [PINOMETOSTAT]
Activity (RPMI-8226 [41]): 22.4% | Activity (RPMI-8226 [42]): Active | Activity (RPMI-8226 [43]): Active | Activity (MM1.S [44]): 2.47%
